# Source: ChEMBL document CHEMBL5724801, “EUbOPEN Chemogenomics Library - Multiplex” (2024)
# “And” between values parts separate entries of the source, which are not always exact repeats. Equal entries are not always repeated.
# Test system: U2OS
# Test: Multiplex assay against U2OS
# Assay type: toxicity, cell-based
# Settings: human
# Summary of the method: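 Cells stained live at seeding with Hoechst33342, BioTracker Green Microtubule Cytoskeleton Dye, MitoTracker Red and Annexin V Alexa Fluor 680 were imaged on a CQ1 microscope at 37°C and 5% CO2 after compound addition. Their classification by CellPathfinder machine-learning gating ran from Hoechst high-intensity objects versus normal cells, to healthy, pyknosed or fragmented nuclei among normal cells, to mitotic or apoptotic among pyknosed cells. Tubulin, mitochondrial-mass and membrane-permeability phenotypes are per cents of healthy-nucleus cells.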
# [1] = 12 h, 1 µM, compound concentration 1 uM
# [2] = 12 h, 10 µM, compound concentration 10 uM
# [3] = 24 h, 1 µM, compound concentration 1 uM
# [4] = 24 h, 10 µM, compound concentration 10 uM
# [5] = 48 h, 1 µM, compound concentration 1 uM
# [6] = 48 h, 10 µM, compound concentration 10 uM
smiles,measurement,setting,value
O=c1cccc2n1C[C@@H]1CNC[C@H]2C1 [CYTISINICLINE],Population Apoptotic (%),[1],31.43% and 36.84%
same,Population Fragmented Nuclei (%),[1],0.94% and 1.67%
same,Population Healthy Nuclei (%),[1],90.87% and 87.78%
same,Population Hoechst High Intensity Objects (%),[1],0%
same,Population Membrane Permeable-Phenotype (%),[1],1.29% and 1.9%
same,Population Mitochondria Different-Phenotype (%),[1],0% and 5.06%
same,Population Mitotic Cells (%),[1],68.57% and 63.16%
same,Population Normal (%),[1],100%
same,Population Pyknosed Nuclei (%),[1],8.2% and 10.56%
same,Population Tubulin-Different-Phenotype (%),[1],1.29% and 0%
same,Total Cell Count,[1],427 and 180
same,Population Apoptotic (%),[2],50%
same,Population Fragmented Nuclei (%),[2],0.98% and 7.59%
same,Population Healthy Nuclei (%),[2],90.71% and 82.28%
same,Population Hoechst High Intensity Objects (%),[2],0%
same,Population Membrane Permeable-Phenotype (%),[2],1.35% and 0.77%
same,Population Mitochondria Different-Phenotype (%),[2],0% and 6.92%
same,Population Mitotic Cells (%),[2],50%
same,Population Normal (%),[2],100%
same,Population Pyknosed Nuclei (%),[2],8.31% and 10.13%
same,Population Tubulin-Different-Phenotype (%),[2],1.62% and 1.54%
same,Total Cell Count,[2],409 and 158
same,Population Apoptotic (%),[3],30.23% and 40%
same,Population Fragmented Nuclei (%),[3],2.82% and 2.92%
same,Population Healthy Nuclei (%),[3],89.59% and 86.67%
same,Population Hoechst High Intensity Objects (%),[3],0%
same,Population Membrane Permeable-Phenotype (%),[3],1.18% and 2.4%
same,Population Mitochondria Different-Phenotype (%),[3],0% and 2.4%
same,Population Mitotic Cells (%),[3],69.77% and 60%
same,Population Normal (%),[3],100%
same,Population Pyknosed Nuclei (%),[3],7.58% and 10.42%
same,Population Tubulin-Different-Phenotype (%),[3],0.59% and 0.96%
same,Total Cell Count,[3],567 and 240
same,Population Apoptotic (%),[4],32.61% and 45%
same,Population Fragmented Nuclei (%),[4],0.88% and 4.81%
same,Population Healthy Nuclei (%),[4],91.01% and 85.58%
same,Population Hoechst High Intensity Objects (%),[4],0.18% and 0%
same,Population Membrane Permeable-Phenotype (%),[4],0.97% and 1.69%
same,Population Mitochondria Different-Phenotype (%),[4],0% and 3.37%
same,Population Mitotic Cells (%),[4],67.39% and 55%
same,Population Normal (%),[4],99.82% and 100%
same,Population Pyknosed Nuclei (%),[4],8.11% and 9.62%
same,Population Tubulin-Different-Phenotype (%),[4],2.13% and 1.69%
same,Total Cell Count,[4],568 and 208
same,Population Apoptotic (%),[5],42.86% and 41.18%
same,Population Fragmented Nuclei (%),[5],3.85% and 0.73%
same,Population Healthy Nuclei (%),[5],89.27% and 86.8%
same,Population Hoechst High Intensity Objects (%),[5],0% and 0.49%
same,Population Membrane Permeable-Phenotype (%),[5],0.8% and 1.41%
same,Population Mitochondria Different-Phenotype (%),[5],0.1% and 3.1%
same,Population Mitotic Cells (%),[5],57.14% and 58.82%
same,Population Normal (%),[5],100% and 99.51%
same,Population Pyknosed Nuclei (%),[5],6.89% and 12.47%
same,Population Tubulin-Different-Phenotype (%),[5],0.6% and 0.56%
same,Total Cell Count,[5],1118 and 411
same,Population Apoptotic (%),[6],42.39% and 63.89%
same,Population Fragmented Nuclei (%),[6],3.71% and 1.13%
same,Population Healthy Nuclei (%),[6],87.55% and 88.7%
same,Population Hoechst High Intensity Objects (%),[6],0%
same,Population Membrane Permeable-Phenotype (%),[6],0.65% and 2.23%
same,Population Mitochondria Different-Phenotype (%),[6],0.11% and 0.96%
same,Population Mitotic Cells (%),[6],57.61% and 36.11%
same,Population Normal (%),[6],100%
same,Population Pyknosed Nuclei (%),[6],8.75% and 10.17%
same,Population Tubulin-Different-Phenotype (%),[6],1.19% and 0.64%
same,Total Cell Count,[6],1052 and 354
C[C@@H]1C[C@H]2[C@@H]3CCC4=CC(=O)C=C[C@]4(C)[C@@]3(F)[C@@H](O)C[C@]2(C)[C@@]1(O)C(=O)CO [DEXAMETHASONE],Population Apoptotic (%),[1],77% and 80%
same,Population Fragmented Nuclei (%),[1],21% and 20%
same,Population Healthy Nuclei (%),[1],70% and 75%
same,Population Hoechst High Intensity Objects (%),[1],2% and 0%
same,Population Membrane Permeable-Phenotype (%),[1],2% and 4%
same,Population Mitochondria Different-Phenotype (%),[1],0% and 1%
same,Population Mitotic Cells (%),[1],22% and 20%
same,Population Normal (%),[1],97% and 99%
same,Population Pyknosed Nuclei (%),[1],7% and 4%
same,Population Tubulin-Different-Phenotype (%),[1],1% and 3%
same,Total Cell Count,[1],238 and 124
same,Population Apoptotic (%),[2],80% and 84%
same,Population Fragmented Nuclei (%),[2],20% and 16%
same,Population Healthy Nuclei (%),[2],69% and 76%
same,Population Hoechst High Intensity Objects (%),[2],2% and 0%
same,Population Membrane Permeable-Phenotype (%),[2],6% and 7%
same,Population Mitochondria Different-Phenotype (%),[2],1% and 2%
same,Population Mitotic Cells (%),[2],19% and 15%
same,Population Normal (%),[2],97% and 100%
same,Population Pyknosed Nuclei (%),[2],9% and 7%
same,Population Tubulin-Different-Phenotype (%),[2],2% and 3%
same,Total Cell Count,[2],319
same,Population Apoptotic (%),[3],96% and 90%
same,Population Fragmented Nuclei (%),[3],19% and 18%
same,Population Healthy Nuclei (%),[3],71% and 73%
same,Population Hoechst High Intensity Objects (%),[3],2%
same,Population Membrane Permeable-Phenotype (%),[3],4% and 6%
same,Population Mitochondria Different-Phenotype (%),[3],2% and 0%
same,Population Mitotic Cells (%),[3],4% and 9%
same,Population Normal (%),[3],97%
same,Population Pyknosed Nuclei (%),[3],8% and 7%
same,Population Tubulin-Different-Phenotype (%),[3],2% and 4%
same,Total Cell Count,[3],288
same,Population Apoptotic (%),[4],82% and 75%
same,Population Fragmented Nuclei (%),[4],17% and 14%
same,Population Healthy Nuclei (%),[4],74% and 79%
same,Population Hoechst High Intensity Objects (%),[4],1% and 0%
same,Population Membrane Permeable-Phenotype (%),[4],6%
same,Population Mitochondria Different-Phenotype (%),[4],0% and 2%
same,Population Mitotic Cells (%),[4],17% and 25%
same,Population Normal (%),[4],98% and 99%
same,Population Pyknosed Nuclei (%),[4],7% and 5%
same,Population Tubulin-Different-Phenotype (%),[4],2%
same,Total Cell Count,[4],378 and 219
same,Population Apoptotic (%),[5],84% and 71%
same,Population Fragmented Nuclei (%),[5],20% and 17%
same,Population Healthy Nuclei (%),[5],72% and 74%
same,Population Hoechst High Intensity Objects (%),[5],1% and 2%
same,Population Membrane Permeable-Phenotype (%),[5],1% and 3%
same,Population Mitochondria Different-Phenotype (%),[5],1% and 3%
same,Population Mitotic Cells (%),[5],16% and 28%
same,Population Normal (%),[5],98% and 97%
same,Population Pyknosed Nuclei (%),[5],6% and 7%
same,Population Tubulin-Different-Phenotype (%),[5],0% and 4%
same,Total Cell Count,[5],391 and 186
same,Population Apoptotic (%),[6],92% and 86%
same,Population Fragmented Nuclei (%),[6],14% and 16%
same,Population Healthy Nuclei (%),[6],77% and 76%
same,Population Hoechst High Intensity Objects (%),[6],2%
same,Population Membrane Permeable-Phenotype (%),[6],4% and 5%
same,Population Mitochondria Different-Phenotype (%),[6],1% and 0%
same,Population Mitotic Cells (%),[6],7% and 13%
same,Population Normal (%),[6],97%
same,Population Pyknosed Nuclei (%),[6],8% and 7%
same,Population Tubulin-Different-Phenotype (%),[6],1%
same,Total Cell Count,[6],497 and 294
O=C(O)Cc1ccccc1Nc1c(Cl)cccc1Cl [DICLOFENAC],Population Apoptotic (%),[1],90% and 84%
same,Population Fragmented Nuclei (%),[1],15% and 13%
same,Population Healthy Nuclei (%),[1],78% and 76%
same,Population Hoechst High Intensity Objects (%),[1],5% and 0%
same,Population Membrane Permeable-Phenotype (%),[1],4% and 5%
same,Population Mitochondria Different-Phenotype (%),[1],4% and 2%
same,Population Mitotic Cells (%),[1],10% and 15%
same,Population Normal (%),[1],94% and 99%
same,Population Pyknosed Nuclei (%),[1],6% and 10%
same,Population Tubulin-Different-Phenotype (%),[1],4% and 2%
same,Total Cell Count,[1],164
same,Population Apoptotic (%),[2],75% and 72%
same,Population Fragmented Nuclei (%),[2],20% and 14%
same,Population Healthy Nuclei (%),[2],68% and 76%
same,Population Hoechst High Intensity Objects (%),[2],2% and 3%
same,Population Membrane Permeable-Phenotype (%),[2],8%
same,Population Mitochondria Different-Phenotype (%),[2],4% and 3%
same,Population Mitotic Cells (%),[2],25% and 27%
same,Population Normal (%),[2],97% and 96%
same,Population Pyknosed Nuclei (%),[2],11% and 9%
same,Population Tubulin-Different-Phenotype (%),[2],4% and 8%
same,Total Cell Count,[2],258
same,Population Apoptotic (%),[3],92% and 87%
same,Population Fragmented Nuclei (%),[3],15% and 19%
same,Population Healthy Nuclei (%),[3],76% and 70%
same,Population Hoechst High Intensity Objects (%),[3],4% and 3%
same,Population Membrane Permeable-Phenotype (%),[3],2% and 5%
same,Population Mitochondria Different-Phenotype (%),[3],2%
same,Population Mitotic Cells (%),[3],7% and 12%
same,Population Normal (%),[3],95% and 96%
same,Population Pyknosed Nuclei (%),[3],7% and 10%
same,Population Tubulin-Different-Phenotype (%),[3],2%
same,Total Cell Count,[3],191 and 165
same,Population Apoptotic (%),[4],72% and 81%
same,Population Fragmented Nuclei (%),[4],17% and 15%
same,Population Healthy Nuclei (%),[4],72% and 77%
same,Population Hoechst High Intensity Objects (%),[4],0% and 1%
same,Population Membrane Permeable-Phenotype (%),[4],3% and 5%
same,Population Mitochondria Different-Phenotype (%),[4],1% and 2%
same,Population Mitotic Cells (%),[4],27% and 18%
same,Population Normal (%),[4],99% and 98%
same,Population Pyknosed Nuclei (%),[4],10% and 7%
same,Population Tubulin-Different-Phenotype (%),[4],2% and 4%
same,Total Cell Count,[4],311 and 153
same,Population Apoptotic (%),[5],100% and 83%
same,Population Fragmented Nuclei (%),[5],17% and 15%
same,Population Healthy Nuclei (%),[5],71% and 70%
same,Population Hoechst High Intensity Objects (%),[5],4% and 3%
same,Population Membrane Permeable-Phenotype (%),[5],4%
same,Population Mitochondria Different-Phenotype (%),[5],2% and 4%
same,Population Mitotic Cells (%),[5],0% and 16%
same,Population Normal (%),[5],95% and 96%
same,Population Pyknosed Nuclei (%),[5],10% and 14%
same,Population Tubulin-Different-Phenotype (%),[5],2% and 4%
same,Total Cell Count,[5],271 and 216
same,Population Apoptotic (%),[6],86% and 100%
same,Population Fragmented Nuclei (%),[6],16% and 12%
same,Population Healthy Nuclei (%),[6],73% and 75%
same,Population Hoechst High Intensity Objects (%),[6],2% and 1%
same,Population Membrane Permeable-Phenotype (%),[6],6%
same,Population Mitochondria Different-Phenotype (%),[6],1%
same,Population Mitotic Cells (%),[6],13% and 0%
same,Population Normal (%),[6],97% and 98%
same,Population Pyknosed Nuclei (%),[6],10% and 11%
same,Population Tubulin-Different-Phenotype (%),[6],2% and 6%
same,Total Cell Count,[6],436 and 220
